PPC-1+TRAIL kill = compounds killing PPC-1 cancer cells with TRAIL present, primary screen, TRAIL potentiator project, ATPLite luminescence, uHTS | actives 0.41% (n = 220,000) | cell killing (% activity), % at 4 µM or 5 µM | PPC-1 cells + TRAIL, ATPLite viability luminescence;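 active = cell killing above 50% in the first pass at 4 µM, then a duplicate retest at 5 µM averaging 50% or more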;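 note: plate controls were cells with TRAIL plus DMSO for no effect and medium-only wells lacking cells for full effect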
STAT1 inh = STAT1 signaling inhibitors, primary screen, cell-based, HTS, luciferase reporter. NIH 3T3 STAT1-luciferase reporter, IFN-gamma, luminescence. inhibition, % at 5.5 µM. actives 0.35% (n = 200,000);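 active = inhibition above a set limit, the mean inhibition across all tested compounds plus 3 SD, cut at about 34% in these data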;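 note: 0% = IFN-gamma with DMSO and 100% = IFN-gamma with 300 µM nifuroxazide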
C8 TRAIL sens = viability loss with TRAIL in NB7+C8 cells, primary screen, TRAIL sensitizer project, cell-based, ATPlite luminescence. inhibition (viability loss, TRAIL sensitization), % at 10 µM. actives 1% (n = 360,000). AID 624354, 2012;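 active = compounds causing at least 50% loss of cell viability in the single-dose screen, relative to plate controls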
STAT3 activator = IL-6 driven STAT3 reporter potentiators, primary screen, U3A cells, luciferase, luminescence, MLSCN library. IL-6 STAT3-luciferase reporter; 100% = signal with IL-6 EC80 alone. activation (% of control), % at 5.6 µM. actives 0.91% (n = 190,000);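 active = activation above the screen-wide mean of compound activation plus 3 SD, cut at about 130% in these data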;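 note: 0% = background luminescence of wells with medium and substrate only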
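Test system: Human STAT1-deficient U3A cells with stable STAT3-luciferase reporter | Also added: Interleukin-6, 33 ng/mL | Timing: Compound pre-incubation 1 h before IL-6, then 6 h stimulation at 37 °C | Technique: Luciferase reporter luminescence | Read-out: Percent of IL-6-only median luminescence | Benchmarks: IL-6-only wells as 100% reference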
STAT3 inh-1 = IL-6 driven STAT3 reporter inhibitors, primary screen, U3A cells, luciferase, luminescence, MLSCN library | IL-6 STAT3-luciferase reporter; host cell line lacks STAT1 | actives 0.89% (n = 190,000) | inhibition, % at 5.5 µM;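 active = inhibition above the mean inhibition across all screened compounds plus 3 SD, cut at about 44% in these data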;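 note: 0% = DMSO only wells and 100% = 100 µM nifuroxazide control wells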
STAT3 inh-2 = STAT3 reporter inhibitors, retest of hits, confirmation, U3A cells, luciferase, luminescence; shares compounds with STAT3 inh-1; IL-6 STAT3 luciferase reporter; cell line lacks STAT1; inhibition, % at 5.7 µM; actives 45% (n = 1,200); AID 1265, 2008;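 active = inhibition above the hit cutoff computed for the primary STAT3 screen, cut at about 44% in these data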;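 note: 0% = IL-6 plus DMSO and 100% = IL-6 plus nifuroxazide control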
NFkB inh 2 = NF-kB reporter inhibitors in human cells, confirmation, counter-screen for STAT3 inhibitor project, cell-based, HEK293T, luciferase, TNF-alpha stimulus | shares compounds with STAT3 inh-1 | TNF-alpha induced | inhibition, % at 5.7 µM | actives 36% (n = 1,200) | AID 1308, 2008;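 active = inhibition above the mean of solvent-only control wells plus 3 SD, cutoff set per campaign, cut at about 13% in these data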;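 note: 0% = TNF-alpha with DMSO and 100% = TNF-alpha with MG high control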
STAT1 inh 2 = STAT1 reporter inhibitors, IFN-gamma induced, confirmation, counter-screen for STAT3 inhibitor project, cell-based, NIH 3T3, luciferase luminescence. AID 1317, 2008. inhibition, % at 5.7 µM. shares compounds with STAT3 inh-1. NIH 3T3 STAT1-luciferase reporter. actives 27% (n = 1,200);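 active = inhibition above the mean plus 3 SD of solvent-only control wells, limit set per screening run, cut at about 16% in these data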;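 note: 0% = DMSO with IFN-gamma and 100% = nifuroxazide control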
* marks the source's active call; other numbers are inactive results; / = no result shown; ! = not confirmed by another sample. Rows were chosen to be rich in hits. Some 1.8% of all compounds tested hit in one or more screens of this group.

SMILES	PPC-1+TRAIL kill	STAT1 inh	C8 TRAIL sens	STAT3 activator	STAT3 inh-1	STAT3 inh-2	NFkB inh 2	STAT1 inh 2
CCOC(=O)c1c(C)[nH]c(C2=NNC(=Nc3ccc(OCC)cc3)SC2)c1C	19.4	28.9	-8.9	50.5	59.7*	9.8	-9.4	-7.6
CC(C)Oc1ccc2c(=O)c(-c3ccccc3)coc2c1	37.4	-61.5	21.4	83.6	20.9	/	/	/
COc1ccccc1-n1c(-c2ccccc2)c[n+]2c1CCc1ccccc1-2	38.2	34.1*!	34.3	34.2	86.0*	74.0*	7.9	20.7*
COc1ccc(S(=O)(=O)N2CCOCC2)cc1C(=O)N(C)CCOc1ccc(Cl)cc1	/	/	-2.0	/	/	/	/	/
CC1C(=O)N(Cc2cn(Cc3ccco3)nn2)CCS(=O)(=O)N1Cc1ccc(-c2ccccc2C(F)(F)F)cc1 (stereo not given)	/	/	-17.1	/	/	/	/	/
O=c1cc(CSc2nnc(-c3cccs3)n2Cc2ccccc2)nc2sc3ccccc3n12	12.2	23.1	11.3	53.2	60.0*	57.0*	12.0	22.7*
CC(C)c1ccc(OCc2nc(-c3ccccn3)no2)c(Br)c1	-2.4	-41.2	14.7	93.4	17.3	/	/	/
O=S(=O)(Nc1cc(S(=O)(=O)N2CCOCC2)ccc1O)c1ccc2c(c1)OCCCO2	/	/	-11.3	/	/	/	/	/
Cc1cc(C(=O)Cn2nnc3ccccc3c2=O)c(C)n1Cc1cccs1	43.8	19.4	58.1*	65.7	46.3*	-1.5	-23.7	-97.7
CC1=NC(=O)C(N=Nc2cccc(C(=O)O)c2)N1c1ccccc1 (stereo not given)	19.7	28.8	2.6	45.5	64.9*	41.4	17.9*	-30.2
c1ccc(-c2nnc(NC3=NCCC3)o2)cc1	40.2	-21.7	32.5	66.6	44.1*	3.7	-26.7	-60.2
CC(=O)c1c(C)[nH]c(C(=O)Nc2ccc(Cl)cc2)c1C	/	/	-6.1	/	/	/	/	/
Cc1noc(/C=C/N(C)C)c1S(=O)(=O)N(C)CC(=O)N1CCc2ccccc21	15.2	-2.2	/	104.1	0.4	/	/	/
CC1(c2ccc(Cl)cc2)NC(=O)N(CC(=O)N2CCN(C(=O)c3cccs3)CC2)C1=O (stereo not given)	/	/	-8.6	/	/	/	/	/
Cn1nc(C(C)(C)C)cc1N1C(=O)CCC1(C)C(=O)NC1CCCCC1 (stereo not given)	/	/	17.0	/	/	/	/	/
CCCCOc1ncnc2c1[nH]c1ccc(OC)cc12	18.8	-41.4	/	65.7	45.9*	16.6	-37.0	-93.9
O=C(N/N=C/c1ccc2cccnc2c1)c1ccco1	34.0	0.1	61.2*	57.7	54.6*	19.9	-18.4	-63.2
O=C(CNC(=O)c1ccc(Cl)cc1Cl)OCn1nnc2ccccc2c1=O	/	/	-20.2	/	/	/	/	/
COc1ccc([C@H]2CN(c3ccc(OC)cc3)C(=O)[C@@H]2CC(=O)Nc2ccccc2)cc1	/	/	1.4	/	/	/	/	/
CCc1ccc(OCc2nc(-c3ccccn3)no2)c(Br)c1	20.5	0.2	54.7*	57.0	55.7*	19.4	-7.8	-107.9
COC(=O)c1nn(-c2ccc3c(c2)CCN3C(C)=O)cc1O	76.2*	12.3	80.9*	13.8	100.5*	84.5*	-9.7	-26.9
COc1cccc(-c2cc(=O)c3cc(NC(=O)c4ccccc4)ccc3[nH]2)c1	4.0	-0.9	14.4	110.0	-14.9	/	/	/
Cc1csc(-c2nc3ccccc3n2C(C(=O)NC(C)(C)C)c2cc3ccccc3o2)c1 (stereo not given)	/	/	15.0	/	/	/	/	/
COc1ccc(OCC(=O)Nc2cc(-c3nn(C)c(=O)c4ccccc34)ccc2OC)cc1	4.3	26.0	28.5	60.9	50.8*	47.5*	22.1*	25.3*
Cn1c(N=NC(=O)c2ccccc2)c(O)c2ccccc21	44.4	-48.2	60.4*	60.6	46.4*	13.2	-16.2	-111.5
SMILES	PPC-1+TRAIL kill	STAT1 inh	C8 TRAIL sens	STAT3 activator	STAT3 inh-1	STAT3 inh-2	NFkB inh 2	STAT1 inh 2
N/C(=N\OC(=O)c1cccc(Cl)c1)c1ccccn1	39.8	24.5	56.4*	39.0	74.2*	-5.1	-29.2	-86.7
COC12CC(=O)C(C(C)=O)=C(O)C1(C)c1c(O)c(C)c(O)c(C(C)=O)c1O2 (stereo not given)	/	/	21.4	/	/	/	/	/
O=C(CCl)N(Cc1cc(=O)[nH]c2ccccc12)c1ccccc1	/	/	46.9	/	/	/	/	/
Nc1c(C(=O)O)cnc2c(-c3ccc(Cl)cc3)cnn12	34.2	-104.0	20.5	107.1	4.4	/	/	/
c1ccc2sc(-c3ccc4c(c3)OCO4)nc2c1	57.6*	4.4	73.1*	41.3	70.3*	25.2	7.1	-68.0
Cc1cc(=O)n2nc(N3CCCC(C(=O)Nc4cccc(C)c4C)C3)sc2n1 (stereo not given)	/	/	2.0	/	/	/	/	/
Cc1cnc(NC(=O)CCNC(=O)c2ccccc2Cl)s1	1.8	-4.1	-6.1	104.8	-5.3	/	/	/
COc1cccc(C=Nc2ccc(N3CCOCC3)cc2)c1O	/	/	5.0	/	/	/	/	/
COCCN1C(=O)CSCC1(C)C(=O)Nc1ccc2c(c1)OCCO2 (stereo not given)	/	/	-5.3	/	/	/	/	/
Cc1ccc(S(=O)(=O)NC(=O)C2(C)CCN2C(=O)C2(c3ccc(Cl)cc3)CCC2)nc1 (stereo not given)	/	/	-6.9	/	/	/	/	/
O=c1oc(-c2ccccc2)nc2sc3c(c12)CCC3	19.2	-10.4	-0.1	101.1	2.5	/	/	/
CCCCCCCCn1c2c(c(=N)c3ccccc31)CCC2	/	29.9	39.5	29.2	84.8*	87.8*	29.9*	31.0*
CCN(CC)c1ccc(/C=C(\C#N)c2ccccn2)cc1	62.1*	10.9	81.1*	39.8	74.2*	45.1*	29.3*	-43.0
CCCOc1ccc(/C=C/C(=O)Nc2ccc([N+](=O)[O-])cc2)cc1	4.5	-3.4	16.4	46.3	72.0*	36.0	15.3*	-11.0
CCOc1nc2c(c(=O)n(C)c(=O)n2C)n1Cc1ccccc1Cl	-14.1	17.4	14.7	64.9	46.0*	27.4	7.1	15.2
COC(=O)c1ccc(NC(=O)CCN2CCCCC2)cc1	5.0	6.2	-8.9	78.1	31.5	/	/	/
Nc1cc(-c2ccccc2)nn1Cc1ccc(Cl)cc1	1.8	-3.4	0.9	63.7	49.3*	45.3*	0.4	-14.7
COc1ccccc1C(=O)Nc1ccc2c(c1)OCCO2	36.8	-43.4	33.7	117.7	-17.5	/	/	/
COc1cc(C)c(Br)cc1S(=O)(=O)NCc1ccncc1	7.8	26.2	35.4	50.7	61.0*	58.1*	20.0*	18.3*

Assay outcomes (PubChem)
